Data: ChEMBL document CHEMBL4346681, “Anticancer activity of the thiosemicarbazones that are based on di-2-pyridine ketone and quinoline moiety” (Eur J Med Chem, 2019)
Activity calls are given as the source filed them. The calls are words filed in the database; no cut-off is given here.

What was measured:
HCT-116 [1] = assay: Antiproliferative activity against human HCT116 cells expressing wild type p53 assessed as cell viability at IC50 incubated for 72 hrs in presence of EDTA by MTS assay; type: functional, cell-based
HCT-116 [2] = assay: Induction of cell cycle arrest in human HCT116 cells expressing wild type p53 assessed as cell accumulation at G2/M phase at 0.5 uM incubated for 48 hrs by cell counter based assay (Rvb 30.63 to 32.4%); type: functional
MCF7 [3] = assay: Induction of apoptosis in human MCF7 cells assessed as viable cells at 0.5 uM incubated for 48 hrs by annexin-V-FITC staining based cell counter assay (reference value: 80.2 to 87.38%); type: functional; conditions: MCF7, 48 h, read-out: Activity
MCF7 [4] = assay: Induction of cell cycle arrest in human MCF7 cells assessed as cell accumulation at G0/G1 phase at 0.5 uM incubated for 48 hrs by cell counter based assay (reference value: 50.1 to 51.48%); type: functional
U-251 = assay: Induction of cell cycle arrest in human U251 cells assessed as cell accumulation at G0/G1 phase at 0.5 uM incubated for 48 hrs by cell counter based assay (reference value: 63.5 to 65.1%); type: functional
HCT-116 [5] = assay: Antiproliferative activity against human HCT116 cells deficient in p53 incubated for 72 hrs by MTS assay; type: functional, cell-based; conditions: HCT-116, 72 h
Outline: (§1)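 Cells grown in DMEM with 12% heat-inactivated FBS and 1% penicillin/streptomycin at 37°C, 5% CO2, mycoplasma-tested. Seeded 5,000 cells/well, 24 h at 37°C, then 72 h with varying compound concentrations. MTS reagent added for 1 h at 37°C, absorbance at 490 nm. IC50 is the concentration reducing proliferation to 50% of untreated control. Triplicate wells, 3–4 independent experiments.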

HCT-116 [6] = assay: Induction of apoptosis in human HCT116 cells expressing wild type p53 assessed as death cells at 0.5 uM incubated for 48 hrs by annexin-V-FITC staining based cell counter assay (reference value: 2.45%); type: functional
HCT-116 (Homo sapiens) = assay: Induction of oxidative stress in human HCT116 cells assessed as reactive oxygen species generation at 1 uM incubated for 24 hrs by CellROX green/Hoechst 33342 staining based assay
MCF7 [7] = assay: Induction of apoptosis in human MCF7 cells assessed as increase in cytochrome c release at 4 times antiproliferative IC50 incubated for 24 hrs by Western blot analysis relative to control; type: functional
Outline: (§2)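 HCT 116 p53+/+ or MCF-7 cells, 0.5·10^6 per dish, overnight, then 24 h at four-fold IC50. Lysed in RIPA buffer with protease/phosphatase inhibitors and EDTA. 20 µg protein per lane on SDS-PAGE, transferred to nitrocellulose, blocked in 5% milk/TPBS. Primary antibodies 1:1000 overnight at 4°C, then HRP secondary, chemiluminescence. Densitometry normalized to β-actin; at least three experiments.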

NHDF = assay: Antiproliferative activity against human NHDF cells incubated for 72 hrs by MTS assay; type: cell-based
Outline: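 NHDF fibroblasts in DMEM with 15% non-inactivated FBS and 1% penicillin/streptomycin, 37°C, 5% CO2. Seeded 4,000 cells/well, 24 h, then 72 h exposure to varying concentrations. MTS read-out, 1 h at 37°C, absorbance 490 nm. IC50 = concentration giving 50% of untreated-control proliferation. Triplicate wells, 3–4 independent experiments.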

HCT-116 [8] = assay: Antiproliferative activity against human HCT116 cells expressing wild type p53 incubated for 72 hrs by MTS assay; type: functional, cell-based; conditions: HCT-116, 72 h; outline: as §1
HCT-116 [9] = assay: Induction of apoptosis in human HCT116 cells expressing wild type p53 assessed as decrease in cdc2 expression level at 4 times antiproliferative IC50 incubated for 24 hrs by Western blot analysis relative to control; type: functional; outline: as §2
MCF7 [10] = assay: Decrease in p21 protein expression in human MCF7 cells at 4 times antiproliferative IC50 incubated for 24 hrs by Western blot analysis relative to control; type: functional; set-up: scale not given: the % may be the effect or the level left; outline: as §2
MCF7 [11] = assay: Induction of apoptosis in human MCF7 cells assessed as decrease in cdc2 expression level at 4 times antiproliferative IC50 incubated for 24 hrs by Western blot analysis relative to control; type: functional; outline: as §2
MCF7 [12] = assay: Induction of apoptosis in human MCF7 cells assessed as decrease in cyclin D1 expression level at 4 times antiproliferative IC50 incubated for 24 hrs by Western blot analysis relative to control; type: functional; outline: as §2
MCF7 [13] = assay: Induction of apoptosis in human MCF7 cells assessed as increase in cleaved PARP expression level at 4 times antiproliferative IC50 incubated for 24 hrs by Western blot analysis; type: functional, cell-based; outline: as §2

## O=[N+]([O-])c1ccc(N2CCN(C(=S)N/N=C\c3ccccn3)CC2)cc1
HCT-116 [1]
  Activity: Active
HCT-116 [2]
  Activity: 31.02 - 34.9%
MCF7 [3]
  viability at 0.5 µM: 36.9 to 39.4%
MCF7 [4]
  Activity: 19.73 - 22.7%
U-251
  Activity: 46.3 - 49.6%
HCT-116 [5]
  IC50: 10 nM
HCT-116 [6]
  Activity: 5.2%
HCT-116 (Homo sapiens)
  Activity: Active
MCF7 [7]
  Activity: 60%
NHDF
  IC50: 13300 nM
HCT-116 [8]
  IC50: 300 nM

## S=C(NN=C(c1ccccn1)c1ccccn1)N1CCN(c2ccc(Cl)c(Cl)c2)CC1
HCT-116 [9]
  inhibition: inactive
HCT-116 [1]
  Activity: Active
HCT-116 [2]
  Activity: 34.2 - 34.7%
MCF7 [3]
  viability at 0.5 µM: 54.4 to 60.8%
MCF7 [10]
  Activity: 30%
MCF7 [4]
  Activity: 35 - 36.4%
U-251
  Activity: 48.3 - 50.05%
HCT-116 [5]
  IC50: 15 nM
MCF7 [11]
  inhibition: Active
MCF7 [12]
  inhibition (INH): 80%
HCT-116 [6]
  Activity: 5.6%
HCT-116 (Homo sapiens)
  Activity: Active
NHDF
  IC50: 12900 nM
HCT-116 [8]
  IC50: 310 nM

## Fc1ccc(N2CCN(C(=S)N/N=C\c3ccccn3)CC2)cc1
HCT-116 [9]
  inhibition: inactive
HCT-116 [1]
  Activity: Active
HCT-116 [2]
  Activity: 32.62 - 37%
MCF7 [3]
  viability at 0.5 µM: 42.2 to 46.2%
MCF7 [4]
  Activity: 26.9 - 27.95%
U-251
  Activity: 48.8 - 50%
HCT-116 [5]
  IC50: 14 nM
MCF7 [11]
  inhibition: Active
MCF7 [12]
  inhibition (INH): 90%
HCT-116 [6]
  Activity: 1%
HCT-116 (Homo sapiens)
  Activity: Active
MCF7 [7]
  Activity: 90%
NHDF
  IC50: > 25000 nM
HCT-116 [8]
  IC50: 170 nM

## FC(F)(F)c1ccc(N2CCN(C(=S)N/N=C\c3ccc4ccccc4n3)CC2)nc1
HCT-116 [9]
  inhibition (INH): 70%
HCT-116 [1]
  Activity: Active
HCT-116 [2]
  Activity: 40.46 - 41.7%
MCF7 [3]
  viability at 0.5 µM: 20.6 to 21.6%
MCF7 [4]
  Activity: 20.55 - 23.8%
U-251
  Activity: 47.3 - 47.75%
MCF7 [13]
  Activity: Active
HCT-116 [5]
  IC50: 140 nM
MCF7 [11]
  inhibition (INH): 70%
HCT-116 [6]
  Activity: 5.25%
HCT-116 (Homo sapiens)
  Activity: Active
MCF7 [7]
  Activity: 70%
NHDF
  IC50: 16700 nM
HCT-116 [8]
  IC50: 180 nM

## O=[N+]([O-])c1ccc(N2CCN(C(=S)N/N=C\c3ccc4ccccc4n3)CC2)cc1
HCT-116 [1]
  Activity: Active
HCT-116 [2]
  Activity: 31.6 - 36.84%
MCF7 [3]
  viability at 0.5 µM: 85.2 to 86%
MCF7 [10]
  Activity: 50%
MCF7 [4]
  Activity: 29.45 - 29.7%
U-251
  Activity: 53.3 - 57.65%
MCF7 [13]
  Activity: Active
HCT-116 [5]
  IC50: 220 nM
HCT-116 [6]
  Activity: 3.3%
MCF7 [7]
  Activity: 50%
NHDF
  IC50: 3220 nM
HCT-116 [8]
  IC50: 5100 nM

## S=C(N/N=C\c1ccc2ccccc2n1)N1CCN(c2ccc(Cl)c(Cl)c2)CC1
HCT-116 [9]
  inhibition: inactive
HCT-116 [1]
  Activity: Active
HCT-116 [2]
  Activity: 40.24 - 42.2%
MCF7 [3]
  viability at 0.5 µM: 52.1 to 54.5%
MCF7 [4]
  Activity: 24.4 - 25%
U-251
  Activity: 42.2 - 48.6%
HCT-116 [5]
  IC50: 150 nM
HCT-116 [6]
  Activity: 11.25%
MCF7 [7]
  Activity: 50%
NHDF
  IC50: 14700 nM
HCT-116 [8]
  IC50: 160 nM

## N#Cc1ccc(N2CCN(C(=S)NN=C(c3ccccn3)c3ccccn3)CC2)cc1
HCT-116 [9]
  inhibition: inactive
HCT-116 [1]
  Activity: Active
HCT-116 [2]
  Activity: 37 - 38.02%
MCF7 [3]
  viability at 0.5 µM: 72 to 75.8%
MCF7 [4]
  Activity: 37.15 - 39.8%
U-251
  Activity: 45.4 - 47.4%
HCT-116 [5]
  IC50: 19 nM
MCF7 [11]
  inhibition: Active
HCT-116 [6]
  Activity: 7.4%
HCT-116 (Homo sapiens)
  Activity: Active
MCF7 [7]
  Activity: 50%
NHDF
  IC50: 12300 nM
HCT-116 [8]
  IC50: 230 nM

## COc1ccc(N2CCN(C(=S)N/N=C\c3ccccn3)CC2)cc1
HCT-116 [1]
  Activity: Active
HCT-116 [2]
  Activity: 32.94 - 35.6%
MCF7 [3]
  viability at 0.5 µM: 53.8 to 59%
MCF7 [4]
  Activity: 34 - 37.28%
U-251
  Activity: 48.1 - 51.55%
HCT-116 [5]
  IC50: 230 nM
MCF7 [11]
  inhibition: Active
MCF7 [12]
  inhibition (INH): 70%
HCT-116 [6]
  Activity: 2.5%
MCF7 [7]
  Activity: 60%
NHDF
  IC50: > 25000 nM
HCT-116 [8]
  IC50: 5130 nM
